# Hits are enriched below; roughly 4.9% of the tested compounds scored in any of these assays.
# APP 5'UTR act – APP 5'UTR luciferase reporter activation. SH-SY5Y APP 5'UTR luciferase reporter, luminescence; zero percent = DMSO vehicle wells. activation, % at 2 µM. actives 1% (n = 190,000);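 active means activation above a set limit, based on mean plus 3 SD of controls, cut at about 140% in these data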
# STAT1 inh – STAT1 signaling inhibition; NIH 3T3 STAT1-luciferase reporter, IFN-gamma, luminescence; inhibition, % at 5.5 µM; actives 0.35% (n = 200,000); AID 920;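 active means inhibition above a set limit, the mean inhibition across all tested compounds plus 3 SD, cut at about 34% in these data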;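 further: 0% = IFN-gamma with DMSO and 100% = IFN-gamma with 300 µM nifuroxazide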
# STAT3 activator – activators of IL-6 induced STAT3 signaling; U3A cells, IL-6 STAT3-luciferase reporter, luminescence; 100% = signal with IL-6 EC80 alone; activation (% of control), % at 5.6 µM; actives 0.91% (n = 190,000); AID 871;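 active means activation above the screen-wide mean of compound activation plus 3 SD, cut at about 130% in these data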;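 further: 0% = background luminescence of wells with medium and substrate only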
#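 Material: human STAT1-deficient U3A cells with stable STAT3-luciferase reporter / Probe or stimulus: IL-6 stimulus at 33 ng/mL final / Schedule: 1 h compound pre-exposure, 6 h IL-6 stimulation, 37 °C / Technique: luminescence / Read-out basis: percent of IL-6-only median luminescence / Control set: IL-6-only high control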
# STAT1 act – increases IFN-gamma driven STAT1 reporter signal; NIH 3T3 STAT1-luciferase reporter, luminescence; 100% = IFN-gamma alone, no compound; activation (% of control), % at 5.5 µM; actives 2.6% (n = 200,000); AID 932;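 active means activation above the screen-wide mean activation plus 3 SD, cut at about 130% in these data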;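 further: raw ratio to IFN-gamma control signal so 100% means no change and 0% no light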
# STAT3 blocker – STAT3 signaling inhibition. U3A cells, IL-6 STAT3-luciferase reporter, luminescence; host cell line lacks STAT1. inhibition, % at 5.5 µM. actives 0.89% (n = 190,000). AID 862;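 active means inhibition above the mean inhibition across all screened compounds plus 3 SD, cut at about 44% in these data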;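 further: 0% = DMSO only wells and 100% = 100 µM nifuroxazide control wells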
# NF-kB expr up – compounds increasing NF-kB expression in human neuronal cells; NF-kB reporter expression; stronger effect = higher value; fold change at 12.5 µM; actives 1.6% (n = 190,000); in the data active means fold change above about 3.3
# An asterisk follows results filed as active; x = not tested or not shown.
SMILES,APP 5'UTR act,STAT1 inh,STAT3 activator,STAT1 act,STAT3 blocker,NF-kB expr up
NC(N)=NS(=O)(=O)c1ccc(NC(=S)NC(=O)c2ccc3c(c2)OCO3)cc1,15,8,96,91,13,1.2
O=[N+]([O-])c1cc(/C=N/O)ccc1Oc1ccccc1Cl,41,-37,122,131*,-15,1.9
COc1ccc(CNC(=O)c2ccc(C(C)(C)C)cc2)cc1,37,-43,119,138*,-18,2.8
Cc1cccc(-n2ncc3c(NCc4ccccc4)ncnc32)c1,48,-21,107,121,-8,1.8
CCCCNC(=O)NC1CCCC1,2,6,101,94,2,1.2
CC1=NC(=O)C(N=Nc2ccccc2C)N1c1ccccc1 (configuration not stated),13,-6,106,106,-4,x
O=C(Nc1ccc2nsnc2c1)NC1CCCCC1,92,-34,107,131*,-8,3.8*
CCOC(=O)c1c(C=O)c2sc(C)cc2n1C,1,-11,98,111,10,1.5
Cc1nc2ccccn2c1C(=O)/C=C/c1ccc(F)cc1,17,-31,88,129*,19,3.4*
COc1ccccc1C(=O)Nc1ccc2c(c1)OCO2,91,-35,124,132*,-19,2.6
O=c1cc(-c2ccccc2F)oc2ccccc12,64,-38,101,135*,2,2.3
CCCNC(=O)[C@H](Cc1c[nH]c2ccccc12)NC(=O)c1ccccc1Cl,10,-13,103,111,-3,1.3
CCCc1nc2sc3c(=O)n(N)cnc3c2c2c1CCCC2,-2,1,99,99,-1,1.1
O=C(CCNC(=O)c1ccco1)Nc1ccccc1N1CCOCC1,6,-7,107,105,1,0.92
CCN(CC)S(=O)(=O)c1ccc(N2CCOCC2)c(NC(=O)c2cnccn2)c1,12,-7,97,106,5,1.2
CC(C)COC(=O)Nc1nnc(Cc2ccccc2)s1,-11,-35,118,133*,-11,2.4
O=[N+]([O-])c1cc(Cl)ccc1-c1nc(-c2ccccc2)no1,122,-99,103,188*,-6,13*
Cn1c(SCc2ccc(F)cc2)nnc1-c1cccs1,121,-45,96,140*,5,2.2
CCCCC(=O)Nc1cccc(-c2cn3ccccc3n2)c1,27,-24,88,121,25,1.5
CCN(CC)c1ccc(N=Nc2ncn[nH]2)cc1,49,-2,93,104,13,2.6
CNc1cncc(C(=O)O)c1,0,4,104,97,-4,1.1
CCC1CN(C(=O)Nc2ccc(C)cc2)c2cc(C)ccc2O1 (configuration not stated),2,-4,96,104,10,2.2
COC(=O)c1ccc(Oc2nc(C)cc(Oc3ccccc3)n2)cc1,-2,2,103,98,-4,1
COc1cc(OC)cc(-c2nc3cc(C)ccc3o2)c1,114,-69,171*,158*,-80,6.2*
Cn1cccc1C(=O)C(=O)Nc1ccccc1C(F)(F)F,57,-43,91,139*,13,1.8
SMILES,APP 5'UTR act,STAT1 inh,STAT3 activator,STAT1 act,STAT3 blocker,NF-kB expr up
Cc1ccccc1C(=O)Nc1ccc2c(c1)OCO2,177*,-7,69,107,42,4.8*
CCOc1c(Cl)cc(/C=N/NC(N)=S)cc1OC,16,-9,83,108,19,1.3
CCOC(=O)c1c(NC(=O)COC)sc(C(C)=O)c1C,-4,2,95,98,8,1.2
CC(=O)Oc1cc2cccc(OC(C)=O)c(=O)c2c(OC(C)=O)c1OC(C)=O,8,13,94,87,9,0.51
Cc1c(/C=C/C(=O)c2ccc(O)cc2)cnn1C,79,-9,111,108,-15,2.5
COc1ccccc1-c1nnc(SCC(=O)NCc2cccs2)n1N,-18,9,97,91,6,1.1
Cc1cc(C)cc(NC(=O)CSc2nnc(-c3ccccc3C)o2)c1,41,5,84,95,26,4.2*
CCOC(=O)C1=NN(c2ccc(OC)cc2)C(c2ccccc2)CC1=O (configuration not stated),13,4,119,101,-22,2
O=C(Cc1coc2ccc3ccccc3c12)N1CCc2ccccc21,11,7,85,94,21,1
O=C(CSCc1nc2c(nnn2Cc2ccc(F)cc2)c(=O)[nH]1)Nc1cccc(C(F)(F)F)c1,1,-6,106,104,-3,0.97
COc1cccc(C2Cc3ccccc3C(=O)O2)c1 (configuration not stated),-10,-3,87,103,16,1.3
COc1cc(NC(=O)c2ccccc2Cl)ccc1NC(=O)c1ccco1,93,-51,85,146*,21,3.1
CCN(CC)C(=O)c1cc2c(=O)n3ccccc3nc2s1,23,-21,134*,119,-37,1.6
Cc1ccc2nc(-c3ccccc3)nc(SC(C)C(=O)NCc3cccs3)c2c1 (configuration not stated),-4,4,103,96,-1,5*
CCCc1cc(=O)n2[nH]c(-c3ccc(Br)cc3)cc2n1,58,-48,116,144*,-15,2.1
Cc1ccc(C(=O)COC(=O)c2cccc(NC(=O)c3ccc([N+](=O)[O-])cc3[N+](=O)[O-])c2)cc1,164*,43*,65,61,46*,3
Brc1ccc(-c2nnc(SCCC3OCCCO3)o2)cc1,35,1,106,99,0,1.8
COc1ccccc1-c1cc(C(F)(F)F)nc(S(=O)(=O)CCCC(=O)NCc2ccc(F)cc2)n1,-24,32,92,69,13,1
Cc1nc(NC(=O)c2ccc(Br)o2)sc1C,121,-33,93,130*,14,4.7*
COC(=O)c1ccc(-c2ccc(F)cc2)nc1C,128,-36,94,132*,7,1.3
N#CC1=C(Nc2ccc(Br)cc2)CCC1,11,8,93,93,13,1.1
Cc1ccccc1C(=O)Nc1cccc(NC(=O)Cn2cnc3c(=O)n(C)c(=O)n(C)c32)c1,-13,5,83,96,23,5.4*
O=C(NC1CCCCC1)c1noc2c1CCCCC2,131,-54,106,149*,-1,1.4
CNC(=O)c1ccsc1NC(=O)c1ccc2c(c1)CCCC2,63,-34,122,131*,-25,0.94
